From ChEMBL document CHEMBL2396514, “Optimization of novel nipecotic bis(amide) inhibitors of the Rho/MKL1/SRF transcriptional pathway as potential anti-metastasis agents” (Bioorg Med Chem Lett, 2013) come the findings set out here.

As usually defined, the IC50 is the midpoint of a concentration-inhibition curve. A low value points to greater potency. A word on the inhibition: it is how much of the control response was suppressed.

Series [1] can be described thus: Kinetic solubility of the compound. Type of series: physicochemical. As to conditions: read-out: Kinetic_solubility.
Series [2] concerns PC-3. Put plainly: Antimetastatic activity against human PC3 cells after 24 hrs by scratch wound assay. The format is functional, cell-based. As to conditions: PC-3, 24 h. The method in brief:
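PC-3 cells (5.0×10^5) were grown to confluence in DMEM with 10% FBS and scratched after 24 h. Medium was switched to DMEM with 0.5% FBS containing compound at various concentrations or 0.1% DMSO. Wounds were imaged at 0 h, then fixed (10% formalin) and crystal-violet stained at 24 h. Migration = initial minus 24 h wound area, normalized to DMSO. IC50 was taken from dose-response curves.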

Series [3] can be described thus: Cytotoxicity against human PC3 cells at 100 uM by WST1 assay. Type of series: cell-based, PC-3. The note with it: read-out: INH. The method in brief:
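Read-out was inhibition of mitochondrial WST-1 reduction in PC-3 cells transiently transfected with an SRE.L luciferase reporter. Compound was tested at 100 μM. Values are the mean of n = 3 independent experiments.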
(In general: Tetrazolium dyes change colour on reduction, which living cells bring about.)

Series [4] concerns PC-3. Put plainly: Antimetastatic activity against human PC3 cells at 10 uM after 24 hrs by scratch wound assay. Type of series: functional. The note with it: PC-3, 24 h. In outline: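 Confluent PC-3 monolayers (5.0×10^5 cells plated, DMEM with 10% FBS) were scratched 24 h after plating. Cells were then exposed to compound at 10 μM, or 0.1% DMSO, in DMEM with 0.5% FBS. Wounds were imaged at 0 h and after 24 h (formalin-fixed, crystal violet-stained). Wound-area closure was quantified and expressed as percent inhibition relative to DMSO control.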

In series [5] the test system is Mus musculus. Put plainly: Toxicity in mouse assessed as organism survival at 10 to 100 mg/kg/day, ip after 5 days. Type of series: organism-based. More on the design: route intraperitoneal. As to conditions: in vivo, 120 h. In outline:
(§1)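 5-day tolerability study in mice, doses of 10, 20, 50 and 100 mg/kg/day given intraperitoneally, 3 mice per dose. Animals sacrificed on day 8, then body weight recorded, blood collected, and internal organs dissected, weighed and examined for abnormalities. Behaviour observed and survival tracked over the dosing period.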

Series [6] in a line: Cytotoxicity against human SK-MEL-147 cells by WST1 assay. The format is cell-based. The method in brief:
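WST-1 reduction was measured in SK-Mel-147 melanoma cells transiently transfected for the RhoC-SRE.L luciferase reporter assay.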

Series [7] has as its system Mus musculus. Put plainly: Toxicity in mouse assessed as increase in liver weight at 10 to 100 mg/kg/day, ip administered for 5 days measured on day 8. The format is organism-based. More on the design: route intraperitoneal. The note with it: in vivo, 120 h. In outline: as §1

Converted amounts (≈) assume the structure as drawn.

For `O=C(Nc1ccc(Cl)cc1)C1CCCN(C(=O)c2cc(C(F)(F)F)cc(C(F)(F)F)c2)C1` (centres undefined), in series [1], the solubility kinetic is 4.5 µg/mL (≈ 9.4 µM). In the series with PC-3 [2], the half-maximal inhibitory concentration (IC50) worked out at 17 µM. In series [3], the cytotoxicity at 100 µM came out at 14%. In the series on PC-3 [4], this compound registered an inhibition at 10 µM of 22%.

For the compound `O=C(Nc1ccc(Cl)cc1)C1CCCN(C(=O)c2cccc(-c3nccs3)c2)C1` (centres undefined), in series [3], the cytotoxicity at 100 µM was 32%.

`O=C(Nc1cccc(Cc2ccccc2)c1)C1CCCN(C(=O)c2cc(C(F)(F)F)cc(C(F)(F)F)c2)C1` (centres undefined): the solubility kinetic in series [1] came out at 1.89 µg/mL (≈ 3.54 µM). The inhibition at 10 µM in the series on PC-3 [4] was < 30%.

Take `O=C(Nc1cccc(S(=O)(=O)N2CCCC2)c1)C1CCCN(C(=O)c2cc(C(F)(F)F)cc(C(F)(F)F)c2)C1` (centres undefined): the inhibition at 10 µM with PC-3 [4] was < 30%.

With `O=C(CCNC(=O)c1cc(C(F)(F)F)cc(C(F)(F)F)c1)Nc1ccc(Cl)cc1`, in series [1], the solubility kinetic was 2.21 µg/mL (≈ 5.04 µM). Moreover, the inhibition at 10 µM in the series with PC-3 [4] is < 10%.

Take `O=C(Nc1cccc(CN2CCCC2)c1)C1CCCN(C(=O)c2cc(C(F)(F)F)cc(C(F)(F)F)c2)C1` (centres undefined): the cytotoxicity at 100 µM in series [3] is 51%.

On to `O=C(Nc1cccc(OCc2ccccn2)c1)C1CCCN(C(=O)c2cc(C(F)(F)F)cc(C(F)(F)F)c2)C1` (centres undefined), for which the cytotoxicity at 100 µM in series [3] came out at 15%.

With `Cc1nc(-c2cccc(C(=O)N3CCCC(C(=O)Nc4ccc(Cl)cc4)C3)c2)cs1` (centres undefined), in series [3], the cytotoxicity at 100 µM came to 1%.

Regarding `O=C(Nc1cccc([N+](=O)[O-])c1)C1CCCN(C(=O)c2cc(C(F)(F)F)cc(C(F)(F)F)c2)C1` (centres undefined), the cytotoxicity at 100 µM in series [3] is 9%.

As for `O=C(Nc1ccc(Cl)cc1)C1CCCN(C(=O)c2cccc(-c3ccco3)c2)C1` (centres undefined), the figures for the Activity result (in the series with Mus musculus [5]; in series [6]; in the series with Mus musculus [7]) were “Non-toxic”, “Non-toxic” and “Toxic”, respectively. In addition, the solubility kinetic in series [1] came to 3.09 µg/mL (≈ 7.56 µM). This compound also returned an IC50 in the series with PC-3 [2] of 4.2 µM. For the same compound, testing at 10 µM in the series on PC-3 [4] gave an inhibition of 70%.

As for `CS(=O)(=O)Nc1cccc(C(=O)N2CCCC(C(=O)Nc3ccc(Cl)cc3)C2)c1` (centres undefined), the cytotoxicity at 100 µM in series [3] came to 3%.

Turning to `O=C(Nc1cccc(Oc2ccccc2)c1)C1CCCN(C(=O)c2cc(C(F)(F)F)cc(C(F)(F)F)c2)C1` (centres undefined), in series [1], the solubility kinetic worked out at 3.22 µg/mL (≈ 6 µM). Further, in series [3], the cytotoxicity at 100 µM amounted to 1%. Moreover, in the series on PC-3 [4], the inhibition at 10 µM is < 30%.

With `O=C(Nc1ccc(Cl)cc1)C1CCCN(C(=O)c2ccc(-c3ccco3)cc2)C1` (centres undefined), the cytotoxicity at 100 µM in series [3] came to 6%.

For `CS(=O)(=O)c1cccc(C(=O)N2CCCC(C(=O)Nc3ccc(Cl)cc3)C2)c1` (centres undefined), the cytotoxicity at 100 µM in series [3] worked out at 2%.

As for `O=C(Nc1cccc(-c2cnco2)c1)C1CCCN(C(=O)c2cc(C(F)(F)F)cc(C(F)(F)F)c2)C1` (centres undefined), the cytotoxicity at 100 µM in series [3] was 9%.

As for `Cc1nc(-c2cccc(NC(=O)C3CCCN(C(=O)c4cc(C(F)(F)F)cc(C(F)(F)F)c4)C3)c2)cs1` (centres undefined), in series [3], the cytotoxicity at 100 µM is 1%. The same compound had an inhibition at 10 µM in the series on PC-3 [4] of 42%.

In the series on PC-3 [2], `C[C@@H](N)[C@H]1CC[C@H](C(=O)Nc2ccncc2)CC1` [Y-27632] returned a half-inhibitory concentration (IC50) of 28 µM.

With `CC(=O)Nc1cccc(C(=O)N2CCCC(C(=O)Nc3ccc(Cl)cc3)C2)c1` (centres undefined), the cytotoxicity at 100 µM in series [3] amounted to 4%.

Consider `O=C(Nc1ccc(Cl)cc1)C1CCCN(C(=O)c2cccc(-c3cccs3)c2)C1` (centres undefined), for which the solubility kinetic in series [1] is 1.36 µg/mL (≈ 3.2 µM). The compound also had an IC50 with PC-3 [2] of […]. The cytotoxicity at 100 µM in series [3] was 4%. Further, the inhibition at 10 µM in the series on PC-3 [4] is 70%.

`C=Cc1cccc(NC(=O)C2CCCN(C(=O)c3cc(C(F)(F)F)cc(C(F)(F)F)c3)C2)c1` (centres undefined): the cytotoxicity at 100 µM in series [3] came to 1%.

Regarding `O=C(Nc1cccc(OCCc2ccccn2)c1)C1CCCN(C(=O)c2cc(C(F)(F)F)cc(C(F)(F)F)c2)C1` (centres undefined), the cytotoxicity at 100 µM in series [3] came to 5%. Also, in the series on PC-3 [4], the inhibition at 10 µM is < 30%.

Turning to `O=C(Nc1ccc(Cl)nc1)C1CCCN(C(=O)c2cc(C(F)(F)F)cc(C(F)(F)F)c2)C1` (centres undefined), the cytotoxicity at 100 µM in series [3] worked out at 25%.
